From ChEMBL document CHEMBL5325390, “1,2,4-Triazole-3-thione analogues with an arylakyl group at position 4 as metallo-β-lactamase inhibitors” (Bioorg Med Chem, 2022)

What was measured:
[1] = biological target: T1, Angiotensin-converting enzyme (Oryctolagus cuniculus) (UniProt P12822); settings: Lung, dose 100.0 nM
T1 sequence (whole entry): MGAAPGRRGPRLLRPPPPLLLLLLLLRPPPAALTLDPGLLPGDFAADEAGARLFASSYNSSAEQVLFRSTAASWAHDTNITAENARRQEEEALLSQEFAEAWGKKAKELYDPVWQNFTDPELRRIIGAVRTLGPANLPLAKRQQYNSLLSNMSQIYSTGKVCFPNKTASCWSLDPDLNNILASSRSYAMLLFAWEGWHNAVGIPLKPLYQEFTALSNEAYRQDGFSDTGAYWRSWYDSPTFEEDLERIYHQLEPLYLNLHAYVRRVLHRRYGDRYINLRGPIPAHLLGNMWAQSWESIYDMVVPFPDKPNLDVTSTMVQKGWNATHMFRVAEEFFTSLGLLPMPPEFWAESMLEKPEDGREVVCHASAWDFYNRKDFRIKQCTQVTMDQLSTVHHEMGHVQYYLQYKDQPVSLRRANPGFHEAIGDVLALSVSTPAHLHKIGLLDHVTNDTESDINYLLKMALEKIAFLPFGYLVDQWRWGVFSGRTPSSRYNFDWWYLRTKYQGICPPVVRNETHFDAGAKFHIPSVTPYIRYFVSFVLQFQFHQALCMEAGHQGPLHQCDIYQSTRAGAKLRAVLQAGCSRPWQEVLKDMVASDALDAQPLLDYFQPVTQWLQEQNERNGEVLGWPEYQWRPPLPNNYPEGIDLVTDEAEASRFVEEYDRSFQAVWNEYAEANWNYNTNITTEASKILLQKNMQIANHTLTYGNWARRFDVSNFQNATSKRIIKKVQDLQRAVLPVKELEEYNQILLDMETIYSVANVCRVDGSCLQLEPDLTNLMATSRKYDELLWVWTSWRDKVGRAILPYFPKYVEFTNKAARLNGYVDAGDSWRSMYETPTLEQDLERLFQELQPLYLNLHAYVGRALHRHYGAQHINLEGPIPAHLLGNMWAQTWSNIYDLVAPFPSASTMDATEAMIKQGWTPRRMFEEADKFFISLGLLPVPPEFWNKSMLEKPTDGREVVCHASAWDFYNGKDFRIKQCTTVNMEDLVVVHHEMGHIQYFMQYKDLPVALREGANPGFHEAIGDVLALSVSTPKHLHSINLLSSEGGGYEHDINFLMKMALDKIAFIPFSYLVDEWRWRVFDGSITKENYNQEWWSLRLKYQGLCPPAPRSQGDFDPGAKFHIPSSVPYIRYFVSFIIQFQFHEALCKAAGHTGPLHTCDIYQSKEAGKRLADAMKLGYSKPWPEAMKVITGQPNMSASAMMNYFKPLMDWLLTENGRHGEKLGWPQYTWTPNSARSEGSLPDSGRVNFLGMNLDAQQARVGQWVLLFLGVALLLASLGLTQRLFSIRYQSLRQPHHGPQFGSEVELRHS

[2] = biological target: Beta-lactamase VIM-1 (Bacteria, UniProt Q8GDC1); experiment: Binding affinity to VIM-1 (unknown origin) expressed in Escherichia coli BL21(DE3) assessed as inhibition constant by measuring rate of substrate hydrolysis by UV-Vis spectrophotometric analysis
Method in brief: (§1)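 Purified MBL (1–70 nM) with 150 µM imipenem or meropenem as reporter substrate, 50 mM HEPES pH 7.5, 30 °C. Hydrolysis followed by absorbance at 300 nm without and with inhibitor (0.5 µM–1 mM). Ki from the slope of v0/vi vs [I] under a competitive model, or from Dixon plots varying inhibitor and substrate. […] Triplicate, mean ± SD.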

[3] = Binding affinity to VIM-2 (unknown origin) expressed in Escherichia coli BL21(DE3) assessed as inhibition constant by measuring rate of substrate hydrolysis by UV-Vis spectrophotometric analysis
Method in brief: as §1

[4] = Binding affinity to VIM-4 (unknown origin) expressed in Escherichia coli BL21(DE3) assessed as inhibition constant by measuring rate of substrate hydrolysis by UV-Vis spectrophotometric analysis
Method in brief: as §1

[5] = biological target: Metallo-beta-lactamase type 2 (Bacteria, UniProt C7C422); experiment: Binding affinity to NDM1 (unknown origin) expressed in Escherichia coli BL21(DE3) assessed as inhibition constant by measuring rate of substrate hydrolysis by UV-Vis spectrophotometric analysis; settings: read-out: Ki
Method in brief: as §1

[6] = Binding affinity to IMP1 (unknown origin) expressed in Escherichia coli BL21(DE3) assessed as inhibition constant by measuring rate of substrate hydrolysis by UV-Vis spectrophotometric analysis; settings: read-out: Ki
Method in brief: as §1

[7] = tested on: Klebsiella pneumoniae; experiment: Antimicrobial synergistic activity against blaVIM-1-producing multidrug-resistant Klebsiella pneumoniae 7023 clinical isolate assessed as meropenem MIC at 32 ug/ml by CLSI based broth microdilution method (reference value: 16 ug/ml); assay type: functional; settings: dose 32 µg/ml
[8] = tested on: Klebsiella pneumoniae; experiment: Antimicrobial synergistic activity against blaVIM-4-producing multidrug-resistant Klebsiella pneumoniae VA416/02 clinical isolate assessed as meropenem MIC at 32 ug/ml by CLSI based broth microdilution method (reference value: 16 ug/ml); assay type: functional; settings: dose 32 µg/ml
[9] = tested on: Escherichia coli; experiment: Synergistic antimicrobial activity against blaNDM-1-producing multidrug-resistant Escherichia coli SI-004M clinical isolate assessed as meropenem MIC at 32 ug/ml by CLSI based microdilution method (reference value: 64 ug/ml); assay type: functional; settings: dose 32 µg/ml
[10] = tested on: Klebsiella pneumoniae; experiment: Synergistic antimicrobial activity against blaVIM-4-producing multidrug-resistant Klebsiella pneumoniae VA416/02 clinical isolate assessed as fractional inhibitory concentration index in presence of meropenem by checkerboard assay; assay type: functional
[11] = biological target: T1, Angiotensin-converting enzyme (Oryctolagus cuniculus); experiment: Inhibition of rabbit lung angiotensin-converting enzyme at 100 uM using Abz-Gly-Phe-(NO2)-Pro as substrate by fluorescence based microplate reader analysis relative to control; assay type: tissue-based
Method in brief: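 Rabbit lung ACE, 1.5 mU per well, in 150 mM Tris, 750 mM NaCl, pH 8.3, with Abz-Gly-Phe(NO2)-Pro substrate. Blank-corrected fluorescence of released Abz-Gly-OH (ex 316, em 413 nm) followed up to 90 min. Test compounds at 100 µM; captopril control at 100 nM. Inhibition % = 100 − (vi/v0 × 100).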

[12] = biological target: T2, Angiotensin-converting enzyme (Oryctolagus cuniculus, UniProt P12822); experiment: Binding affinity to rabbit lung angiotensin-converting enzyme assessed as inhibition constant
T2 sequence (P12822 whole entry): T1 sequence (whole entry)

[13] = tested on: HeLa; experiment: Cytotoxicity against human HeLa cells assessed as induction of cell lysis upto 250 uM measured for 72 hrs by realtime-glo MT assay; assay type: toxicity, cell-based
Method in brief: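 HeLa cells at 1,500 cells/well exposed to compound up to 250 µM for up to 72 h. Viability read by RealTime-Glo MT luminescent assay. Triplicate.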

[14] = tested on: metallo-β-lactamase IMP-1 (Pseudomonas aeruginosa); experiment: Inhibition of IMP1 (unknown origin) expressed in Escherichia coli BL21(DE3) assessed as substrate hydrolysis at 100 uM by UV-Vis spectrophotometric analysis relative to control
[15] = tested on: metallo-β-lactamase IMP-1 (Pseudomonas aeruginosa); experiment: Inhibition of IMP1 (unknown origin) expressed in Escherichia coli BL21(DE3) assessed as substrate hydrolysis at 200 uM by UV-Vis spectrophotometric analysis relative to control
[16] = biological target: Metallo-beta-lactamase type 2 (Bacteria) (UniProt C7C422); experiment: Inhibition of NDM1 (unknown origin) expressed in Escherichia coli BL21(DE3) assessed as substrate hydrolysis at 100 uM by UV-Vis spectrophotometric analysis relative to control
Method in brief: (§2)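 Single-point screen at 100 or 200 µM inhibitor against purified MBL (1–70 nM) with 150 µM imipenem or meropenem reporter substrate, 50 mM HEPES pH 7.5, 30 °C. Initial hydrolysis rate read by absorbance at 300 nm and compared with the uninhibited reaction. Triplicate.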

[17] = biological target: Beta-lactamase VIM-1 (Bacteria) (UniProt Q8GDC1); experiment: Inhibition of VIM-1 (unknown origin) expressed in Escherichia coli BL21(DE3) assessed as substrate hydrolysis at 100 uM by UV-Vis spectrophotometric analysis relative to control
Method in brief: as §2

[18] = biological target: Beta-lactamase VIM-1 (Bacteria) (UniProt Q8GDC1); experiment: Inhibition of VIM-1 (unknown origin) expressed in Escherichia coli BL21(DE3) assessed as substrate hydrolysis at 200 uM by UV-Vis spectrophotometric analysis relative to control
Method in brief: as §2

[19] = biological target: Metallo-beta-lactamase type 2 (Bacteria) (UniProt C7C422); experiment: Inhibition of NDM1 (unknown origin) expressed in Escherichia coli BL21(DE3) assessed as substrate hydrolysis at 200 uM by UV-Vis spectrophotometric analysis relative to control
Method in brief: as §2

[20] = tested on: metallo-β-lactamase VIM-2 (Pseudomonas aeruginosa); experiment: Inhibition of VIM-2 (unknown origin) expressed in Escherichia coli BL21(DE3) assessed as substrate hydrolysis at 100 uM by UV-Vis spectrophotometric analysis relative to control
[21] = tested on: metallo-β-lactamase VIM-2 (Pseudomonas aeruginosa); experiment: Inhibition of VIM-2 (unknown origin) expressed in Escherichia coli BL21(DE3) assessed as substrate hydrolysis at 200 uM by UV-Vis spectrophotometric analysis relative to control
[22] = tested on: metallo-β-lactamase VIM-4 (Pseudomonas aeruginosa); experiment: Inhibition of VIM-4 (unknown origin) expressed in Escherichia coli BL21(DE3) assessed as substrate hydrolysis at 100 uM by UV-Vis spectrophotometric analysis relative to control
[23] = tested on: metallo-β-lactamase VIM-4 (Pseudomonas aeruginosa); experiment: Inhibition of VIM-4 (unknown origin) expressed in Escherichia coli BL21(DE3) assessed as substrate hydrolysis at 200 uM by UV-Vis spectrophotometric analysis relative to control
[24] = tested on: metallo-β-lactamase L1 (Stenotrophomonas maltophilia); experiment: Inhibition of L1 (unknown origin) expressed in Escherichia coli BL21(DE3) assessed as substrate hydrolysis at 100 uM by UV-Vis spectrophotometric analysis relative to control

Metallo-beta-lactamase type 2 (Bacteria), sequence (C7C422 whole entry): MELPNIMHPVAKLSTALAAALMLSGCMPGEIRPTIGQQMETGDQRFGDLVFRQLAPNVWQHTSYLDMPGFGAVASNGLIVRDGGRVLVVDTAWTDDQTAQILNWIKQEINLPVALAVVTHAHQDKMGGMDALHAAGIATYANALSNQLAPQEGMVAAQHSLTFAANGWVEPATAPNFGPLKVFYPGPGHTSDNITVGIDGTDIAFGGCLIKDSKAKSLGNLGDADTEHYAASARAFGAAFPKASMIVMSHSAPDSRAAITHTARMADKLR
Metallo-beta-lactamase type 2, sequence (C7C422 whole entry): as above

inhibition [14]	inhibition [15]	inhibition [16]	inhibition [17]	inhibition [18]	inhibition [19]	inhibition [20]	inhibition [21]	inhibition [22]	SMILES	Ki [2]	Ki [3]	Ki [4]	Ki [5]	Ki [6]	MIC [7]	MIC [8]	MIC [9]	FIC [10]	inhibition [11]	Ki [12]	further results
< 30%	< 50%	< 30%	< 30%	< 50%	< 50%	< 30%	< 50%	< 30%	S=c1[nH]nc(-c2cc3ccccc3[nH]2)n1-c1ccc(OCc2ccccc2)cc1												inhibition [23]: < 50%
< 30%	< 50%	< 30%	< 30%	< 50%	< 50%	< 30%	< 50%	< 30%	S=c1[nH]nc(Cc2ccc3ccccc3c2)n1-c1ccc(OCc2ccccc2)cc1												inhibition [23]: < 50%

The next lines start with the compound.

SMILES	inhibition [14]	inhibition [15]	inhibition [16]	inhibition [17]	inhibition [18]	inhibition [19]	inhibition [20]	inhibition [21]	inhibition [22]	Ki [2]	Ki [3]	Ki [4]	Ki [5]	Ki [6]	MIC [7]	MIC [8]	MIC [9]	FIC [10]	inhibition [11]	Ki [12]	further results
C[C@H](CS)C(=O)N1CCC[C@H]1C(=O)O																					inhibition [1]: 96%
Oc1ccc(CCn2c(-c3cccc(-c4ccccc4)c3)n[nH]c2=S)cc1O										1300 nM	1700 nM	680 nM	17400 nM	9200 nM	16 µg/mL	2 µg/mL	32 µg/mL	0.48			
Oc1ccc(CCn2c(-c3cccc(-c4ccccc4)c3)n[nH]c2=S)c(O)c1	< 30%	< 50%								410 nM	1300 nM	820 nM	14300 nM		2 µg/mL	4 µg/mL	32 µg/mL		35%	55000 nM	Activity [13]: Non-Toxic
S=c1[nH]nc(-c2ccccc2)n1CCCc1ccccc1			< 30%							560 nM	740 nM	900 nM		14000 nM	2 µg/mL	2 µg/mL	64 µg/mL	0.25	50%	30000 nM	inhibition [24]: < 30%
